Measurements taken from PMC9350900 (ACS chemical neuroscience, 2021).
Read-outs that look alike come from different tables or passages of the source.

Experiments:
[1] = type: in vitro ADME; settings: human
[2] = type: in vitro ADME; settings: rat
[3] = target: T1, melatonin binding site (MT3 (ML2)) on quinone dehydrogenase 2 (Mesocricetus auratus, UniProt A0ABM2YAB8); test: Off-target selectivity screen; settings: 1.0 μM, specific radioligand
T1 sequence (A0ABM2YAB8 1-231): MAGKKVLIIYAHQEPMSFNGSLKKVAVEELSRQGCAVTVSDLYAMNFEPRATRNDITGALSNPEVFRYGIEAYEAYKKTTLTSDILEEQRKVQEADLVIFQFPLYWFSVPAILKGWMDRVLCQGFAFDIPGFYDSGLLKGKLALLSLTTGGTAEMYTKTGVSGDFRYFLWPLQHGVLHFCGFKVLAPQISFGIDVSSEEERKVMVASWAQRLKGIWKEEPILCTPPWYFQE

[4] = system: 93 CNS receptors and enzymes, including MAO-A and MAO-B; test: Off-target selectivity screen; type: binding; settings: 93 proteins including MAO-A and MAO-B, 1.0 μM
P-glycoprotein = P-glycoprotein (Homo sapiens, UniProt P08183); settings: MDCK-MDR1
P-glycoprotein, sequence (P08183 whole entry): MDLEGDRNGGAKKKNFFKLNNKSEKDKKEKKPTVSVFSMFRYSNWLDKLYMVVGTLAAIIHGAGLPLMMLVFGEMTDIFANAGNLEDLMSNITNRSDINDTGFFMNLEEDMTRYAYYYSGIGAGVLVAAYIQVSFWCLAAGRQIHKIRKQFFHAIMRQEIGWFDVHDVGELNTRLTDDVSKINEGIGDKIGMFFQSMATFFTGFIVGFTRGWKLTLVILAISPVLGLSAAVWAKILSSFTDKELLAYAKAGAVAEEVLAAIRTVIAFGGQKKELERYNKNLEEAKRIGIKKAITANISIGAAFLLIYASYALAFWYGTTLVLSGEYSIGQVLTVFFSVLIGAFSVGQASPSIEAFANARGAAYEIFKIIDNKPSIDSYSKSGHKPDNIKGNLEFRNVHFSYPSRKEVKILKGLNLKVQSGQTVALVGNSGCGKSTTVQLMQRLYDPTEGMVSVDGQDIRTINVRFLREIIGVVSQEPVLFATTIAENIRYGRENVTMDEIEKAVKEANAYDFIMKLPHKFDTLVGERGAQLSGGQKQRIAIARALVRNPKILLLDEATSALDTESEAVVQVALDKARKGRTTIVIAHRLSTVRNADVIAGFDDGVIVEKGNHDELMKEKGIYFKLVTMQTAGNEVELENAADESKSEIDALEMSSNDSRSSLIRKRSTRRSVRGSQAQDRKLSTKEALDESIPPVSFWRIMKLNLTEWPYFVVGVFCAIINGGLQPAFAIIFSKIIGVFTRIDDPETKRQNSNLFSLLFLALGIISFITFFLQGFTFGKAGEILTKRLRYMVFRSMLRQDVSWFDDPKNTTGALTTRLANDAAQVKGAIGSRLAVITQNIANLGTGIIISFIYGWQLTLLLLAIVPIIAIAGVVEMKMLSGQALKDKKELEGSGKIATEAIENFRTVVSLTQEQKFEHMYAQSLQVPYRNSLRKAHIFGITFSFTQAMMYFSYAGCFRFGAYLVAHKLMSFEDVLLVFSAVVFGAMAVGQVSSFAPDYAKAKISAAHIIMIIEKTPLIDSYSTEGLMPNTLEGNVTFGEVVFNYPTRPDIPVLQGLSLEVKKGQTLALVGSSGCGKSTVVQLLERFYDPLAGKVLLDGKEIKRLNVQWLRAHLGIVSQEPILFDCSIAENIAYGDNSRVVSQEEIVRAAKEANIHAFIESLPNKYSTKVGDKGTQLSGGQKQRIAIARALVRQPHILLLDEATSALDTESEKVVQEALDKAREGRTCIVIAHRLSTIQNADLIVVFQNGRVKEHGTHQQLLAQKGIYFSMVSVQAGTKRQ

[5] = human
[6] = rat
[7] = Dynamic PET imaging in wild-type mice; type: in vivo, mouse; settings: wt male mice
Outline: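 Three male C57BL/6 mice (7.5 months, 29–32 g) given an i.v. bolus of the [18F] tracer (9.1 ± 1.1 MBq; Am 18 ± 10 GBq/μmol). 60-min dynamic PET/MRI in 33 frames, FBP reconstruction. Decay-corrected, no attenuation or scatter correction. Whole-brain TAC via MR template atlas; SUV = regional radioactivity normalised to injected activity and body weight.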

[8] = Dynamic PET imaging in healthy rats; type: in vivo, rat
Outline: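 Two healthy Sprague-Dawley rats, 3 months old (male 358 g, female 241 g), injected i.v. with 15.5 and 16.5 MBq of the [18F] tracer (Am 19 and 8 GBq/μmol). 120-min dynamic PET/MRI in 39 frames, FBP with Hann filter. Decay-corrected, without attenuation or scatter correction. Whole-brain TAC from MR template atlas; SUV normalised to injected activity and body weight.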

[9] = Baseline dynamic PET imaging in non-human primate; type: in vivo, rhesus monkey (Macaca mulatta); settings: rhesus monkey, i.v. 185 MBq
Outline: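 Rhesus monkey sedated with ketamine (15 mg/kg i.m.) plus glycopyrrolate (0.01 mg/kg i.m.), intubated, and kept under isoflurane (0.5–2.0%) in 40% oxygen/air. CT scan for attenuation correction. The [18F] tracer (185 MBq, <1.0 microgram mass) was given as a slow i.v. bolus (~20 s) with saline flush. Dynamic 90-min scan in 27 frames, FBP-reconstructed with full corrections. Whole-brain ROI time-activity curve in SUV.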

[10] = Radiometabolite analysis of blood samples in non-human primate; type: in vivo, rhesus monkey (Macaca mulatta); settings: rhesus monkey blood, 10 min
Outline: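 Anesthetised rhesus monkey given 185 MBq of the [18F] tracer as an i.v. bolus. Venous blood (~3 mL) drawn via saphenous catheter at 2, 10, 30, 45 and 90 min post-injection. Samples analysed by radio-HPLC for radiolabelled metabolites and the time-varying fraction of unmetabolized parent tracer.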

[11] = Lipophilicity by shake-flask method; type: physicochemical; settings: 1-octanol

Structure (SMILES)	stability in liver microsomes [1] [L/h/kg]	stability in liver microsomes [2] [L/h/kg]	interaction with off-target [3]	affinity for off-targets [4]	efflux ratio (B-A/A-B) (P-glycoprotein)	free fraction in blood plasma [5] [%]	free fraction in blood plasma [6] [%]	maximum radioactivity in whole brain ([7]; i.v. bolus 9.1 ± 1.1 MBq) [SUV]	whole brain radioactivity after 30 min ([7]; i.v., after 30 min)	maximum radioactivity in whole brain ([8]; i.v. 15.5 and 16.5 MBq) [SUV]	whole brain radioactivity after 30 min ([8]; i.v., after 30 min)	peak brain activity [9] [SUV]	time to peak brain activity [9] [min]	brain activity after 25 min ([9]; after 25 min)	fraction of unmetabolized parent [10] [%]	logD7.4 [11]
OCC1CCN(c2ccc(-c3cc4cc(O)ccc4[nH]3)c(F)n2)CC1 [CBD-2115]	0.514	3.83	specific interaction	no significant affinity	0.98	2.70	2.85	–	–	–	–	–	–	–	–	–
OCC1CCN(c2ccc(-c3cc4cc(O)ccc4[nH]3)c([18F])n2)CC1 [[^18F]CBD-2115]	–	–	–	–	–	–	–	0.66	below 0.1 SUV	0.5	below 0.1 SUV	0.65	≤ 2	below 0.2 SUV	45	2.99 ± 0.15
